ChEMBL document CHEMBL1137497, “4-arylcyclohexylalanine analogs as potent, selective, and orally active inhibitors of dipeptidyl peptidase IV” (Bioorg Med Chem Lett, 2007)

Tests used:
Dipeptidyl peptidase 8 = Dipeptidyl peptidase 8 (Homo sapiens, UniProt Q6V1X1); assay: Inhibition of human DPP8
[1] = Plasma clearance in rat at 1 mg/kg, iv or 2 mg/kg, po; type: ADME, organism-based
In short: (§1)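 Pharmacokinetic parameters derived by noncompartmental analysis.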

Mus musculus [2] = assay: Reduction in glucose excursion in mouse at 0.1 mg/kg, po administered 60 mins prior to dextrose challenge by oral glucose tolerance test; type: functional; set-up: scale not given: the % may be the effect or the level left
In short: (§2)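 Single oral dose given 60 min before an oral dextrose challenge. Blood glucose was monitored, and glucose excursion was expressed as percent reduction relative to vehicle-dosed controls.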

[3] = Oral bioavailability in rat at 2 mg/kg; type: ADME, organism-based; details: in vivo; in short: as §1
Dipeptidyl peptidase 9 = Dipeptidyl peptidase 9 (Homo sapiens, UniProt Q86TI2); assay: Inhibition of human DPP9
[4] = biological target: Voltage-gated inwardly rectifying potassium channel KCNH2 (Homo sapiens, UniProt Q12809); assay: Inhibition of human ERG
[5] = Plasma clearance in rat; type: ADME, organism-based
[6] = Half life in rat; type: ADME, organism-based; details: in vivo
[7] = Oral bioavailability in rat; type: ADME, organism-based; details: in vivo
[8] = Half life in rhesus monkey at 1 mg/kg, iv or 2 mg/kg, po; type: ADME, organism-based, Macaca mulatta; details: in vivo; in short: as §1
[9] = Half life in dog at 0.5 mg/kg, po; type: ADME, organism-based, Canis lupus familiaris; set-up: dose 0.5 mg/kg, route oral; details: in vivo; in short: as §1
[10] = Plasma clearance in rhesus monkey at 1 mg/kg, iv or 2 mg/kg, po; type: ADME, organism-based, Macaca mulatta; in short: as §1
Canis familiaris = assay: AUC in dog at 0.5 mg/kg, po; type: ADME, organism-based, Canis lupus familiaris, Plasma; set-up: dose 0.5 mg/kg, route oral; details: in vivo; in short: as §1
[11] = Oral bioavailability in rhesus monkey at 2 mg/kg; type: ADME, organism-based, Macaca mulatta; details: in vivo; in short: as §1
[12] = AUC in rhesus monkey at 2 mg/kg, po; type: ADME, organism-based, Macaca mulatta; set-up: dose 2 mg/kg, route oral; details: plasma; in short: as §1
[13] = Cmax in rat at 1 mg/kg, iv or 2 mg/kg, po; type: ADME, organism-based; details: in vivo; in short: as §1
[14] = Half life in rat at 1 mg/kg, iv or 2 mg/kg, po; type: ADME, organism-based; details: in vivo; in short: as §1
[15] = AUC in rat at 2 mg/kg, po; type: ADME, organism-based; set-up: dose 2 mg/kg, route oral; details: plasma; in short: as §1
[16] = Cmax in dog at 0.5 mg/kg, po; type: ADME, organism-based, Canis lupus familiaris; set-up: dose 0.5 mg/kg, route oral; details: in vivo; in short: as §1
Mus musculus [17] = assay: Reduction in glucose excursion in mouse at 0.03 mg/kg, po administered 60 mins prior to dextrose challenge by oral glucose tolerance test; type: functional; set-up: scale not given: the % may be the effect or the level left; in short: as §2
[18] = Cmax in rhesus monkey at 1 mg/kg, iv or 2 mg/kg, po; type: ADME, organism-based, Macaca mulatta; details: in vivo; in short: as §1
[19] = Oral bioavailability in dog at 0.5 mg/kg; type: ADME, organism-based, Canis lupus familiaris; details: in vivo; in short: as §1

Chain of Voltage-gated inwardly rectifying potassium channel KCNH2 (Q12809 whole entry): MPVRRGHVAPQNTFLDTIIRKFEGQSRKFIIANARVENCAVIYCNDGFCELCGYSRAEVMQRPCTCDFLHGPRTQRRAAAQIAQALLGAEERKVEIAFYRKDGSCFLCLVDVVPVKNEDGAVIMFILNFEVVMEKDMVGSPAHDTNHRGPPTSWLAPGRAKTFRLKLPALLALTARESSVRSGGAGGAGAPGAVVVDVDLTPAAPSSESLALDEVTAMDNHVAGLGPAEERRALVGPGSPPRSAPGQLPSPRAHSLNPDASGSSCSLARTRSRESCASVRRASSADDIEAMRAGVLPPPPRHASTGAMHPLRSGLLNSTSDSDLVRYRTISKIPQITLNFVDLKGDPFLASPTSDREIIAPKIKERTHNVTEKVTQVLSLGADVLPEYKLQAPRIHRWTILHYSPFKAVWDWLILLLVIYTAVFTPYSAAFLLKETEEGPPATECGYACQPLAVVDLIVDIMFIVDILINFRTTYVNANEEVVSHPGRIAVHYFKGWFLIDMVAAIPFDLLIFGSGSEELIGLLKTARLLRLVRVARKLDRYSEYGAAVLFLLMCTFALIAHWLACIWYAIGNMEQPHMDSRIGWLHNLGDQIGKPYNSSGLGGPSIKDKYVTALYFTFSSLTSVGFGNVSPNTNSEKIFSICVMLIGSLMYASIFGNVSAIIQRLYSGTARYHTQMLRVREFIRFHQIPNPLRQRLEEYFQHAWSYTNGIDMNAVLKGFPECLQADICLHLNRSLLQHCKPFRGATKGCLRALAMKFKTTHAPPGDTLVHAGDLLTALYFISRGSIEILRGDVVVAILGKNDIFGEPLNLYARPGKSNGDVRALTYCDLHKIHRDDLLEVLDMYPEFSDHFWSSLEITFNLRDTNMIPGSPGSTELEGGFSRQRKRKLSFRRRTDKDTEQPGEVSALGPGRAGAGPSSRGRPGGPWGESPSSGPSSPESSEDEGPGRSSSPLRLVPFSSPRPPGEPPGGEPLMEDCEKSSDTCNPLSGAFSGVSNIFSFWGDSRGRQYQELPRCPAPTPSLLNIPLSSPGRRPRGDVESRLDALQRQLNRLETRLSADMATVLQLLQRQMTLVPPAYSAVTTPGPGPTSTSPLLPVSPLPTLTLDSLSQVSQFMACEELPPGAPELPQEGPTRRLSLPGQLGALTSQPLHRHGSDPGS
Chain of Dipeptidyl peptidase 8 (Q6V1X1 whole entry): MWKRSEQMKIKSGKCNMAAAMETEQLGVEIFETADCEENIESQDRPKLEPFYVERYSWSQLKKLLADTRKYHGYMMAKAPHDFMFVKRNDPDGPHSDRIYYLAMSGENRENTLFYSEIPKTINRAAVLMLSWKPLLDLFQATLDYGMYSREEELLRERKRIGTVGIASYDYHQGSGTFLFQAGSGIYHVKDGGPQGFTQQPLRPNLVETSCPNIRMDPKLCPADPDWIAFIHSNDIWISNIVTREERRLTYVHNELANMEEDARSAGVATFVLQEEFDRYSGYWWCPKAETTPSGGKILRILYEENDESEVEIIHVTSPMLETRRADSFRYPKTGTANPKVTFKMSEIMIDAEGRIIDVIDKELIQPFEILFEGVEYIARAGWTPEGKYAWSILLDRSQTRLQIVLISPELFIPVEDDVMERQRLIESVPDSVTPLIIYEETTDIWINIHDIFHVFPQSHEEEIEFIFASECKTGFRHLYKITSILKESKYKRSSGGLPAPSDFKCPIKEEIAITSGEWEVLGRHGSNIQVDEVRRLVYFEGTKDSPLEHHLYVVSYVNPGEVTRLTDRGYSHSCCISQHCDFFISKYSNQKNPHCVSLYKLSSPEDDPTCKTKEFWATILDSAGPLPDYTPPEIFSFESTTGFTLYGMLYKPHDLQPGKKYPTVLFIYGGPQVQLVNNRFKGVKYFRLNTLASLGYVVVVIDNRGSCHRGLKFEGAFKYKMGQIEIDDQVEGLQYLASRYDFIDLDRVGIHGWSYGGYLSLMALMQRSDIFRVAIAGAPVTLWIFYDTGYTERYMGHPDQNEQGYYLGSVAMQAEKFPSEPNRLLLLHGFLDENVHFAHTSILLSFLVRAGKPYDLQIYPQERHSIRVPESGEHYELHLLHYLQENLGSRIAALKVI
Chain of Dipeptidyl peptidase 9 (Q86TI2 whole entry): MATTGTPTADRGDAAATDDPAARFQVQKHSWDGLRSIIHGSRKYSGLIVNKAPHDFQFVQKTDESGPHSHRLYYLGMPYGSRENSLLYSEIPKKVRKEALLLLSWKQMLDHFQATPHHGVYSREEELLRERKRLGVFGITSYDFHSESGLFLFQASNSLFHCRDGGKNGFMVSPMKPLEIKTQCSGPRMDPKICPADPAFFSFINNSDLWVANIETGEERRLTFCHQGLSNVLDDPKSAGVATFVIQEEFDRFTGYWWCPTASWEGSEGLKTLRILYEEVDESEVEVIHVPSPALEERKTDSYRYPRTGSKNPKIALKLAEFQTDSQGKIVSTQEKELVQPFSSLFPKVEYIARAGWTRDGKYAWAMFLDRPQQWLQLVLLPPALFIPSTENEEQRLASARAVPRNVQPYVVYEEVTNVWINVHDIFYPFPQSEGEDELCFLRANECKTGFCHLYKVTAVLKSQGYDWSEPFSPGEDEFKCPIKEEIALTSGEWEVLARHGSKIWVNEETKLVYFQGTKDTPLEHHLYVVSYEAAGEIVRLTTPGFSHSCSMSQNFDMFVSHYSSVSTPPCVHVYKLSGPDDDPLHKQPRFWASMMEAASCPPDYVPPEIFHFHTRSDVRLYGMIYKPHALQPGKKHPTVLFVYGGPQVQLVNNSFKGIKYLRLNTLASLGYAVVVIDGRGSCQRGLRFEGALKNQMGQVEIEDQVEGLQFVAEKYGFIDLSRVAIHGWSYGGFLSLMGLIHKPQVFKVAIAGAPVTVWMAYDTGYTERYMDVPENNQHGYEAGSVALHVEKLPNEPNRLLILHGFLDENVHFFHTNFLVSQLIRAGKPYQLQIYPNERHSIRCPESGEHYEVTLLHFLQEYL

Compound: COc1cc([C@H]2CC[C@@H]([C@H](C(=O)N(C)C)[C@H](N)C(=O)N3CCC(F)(F)C3)CC2)nc(OC)n1
- IC50 (Dipeptidyl peptidase 8): > 100 µM

Compound: COc1cc([C@H]2CC[C@H]([C@H](C(=O)N(C)C)[C@H](N)C(=O)N3CCC(F)(F)C3)CC2)nc(OC)n1
- IC50 (Dipeptidyl peptidase 8): > 100 µM

Compound: CN(C)C(=O)[C@@H](c1ccc(-c2ccc(F)cc2)cc1)[C@H](N)C(=O)N1CC[C@H](F)C1
- clearance [1]: 4.8 mL/min/kg
- Activity (Mus musculus [2]): 21%

Compound: C[C@@H](c1ccc(-c2ccc(F)cc2)cc1)[C@H](N)C(=O)N1CC[C@H](F)C1
- clearance [1]: 8.6 mL/min/kg
- bioavailability [3]: 85%

Compound: CN(C)C(=O)[C@@H](c1ccc(-c2ccc3ncnn3c2)cc1)[C@H](N)C(=O)N1CC[C@H](F)C1
- clearance [1]: 7 mL/min/kg

Compound: CC(=O)N[C@H]1CC[C@H]([C@H](C)[C@H](N)C(=O)N2CC[C@H](F)C2)CC1
- clearance [1]: 42 mL/min/kg
- Activity (Mus musculus [2]): 26%
- bioavailability [3]: 56%
- IC50 (Dipeptidyl peptidase 9): > 100 µM
- IC50 [4]: > 100 µM

Compound: CN(C)C(=O)[C@@H]([C@H]1CC[C@H](c2cccc3ncnn32)CC1)[C@H](N)C(=O)N1CCC(F)(F)C1
- clearance [5]: 40 mL/min/kg
- half-life [6]: 2.9 h
- bioavailability [7]: 98%

Compound: CN(C)C(=O)[C@@H]([C@H]1CC[C@H](c2cccc3ncnn32)CC1)[C@H](N)C(=O)N1CC[C@H](F)C1
- half-life [6]: 0.54 h
- bioavailability [7]: 31%

Compound: CN(C)C(=O)[C@@H]([C@H]1CC[C@H](c2ccc3ncnn3c2)CC1)[C@H](N)C(=O)N1CCC(F)(F)C1
- clearance [1]: 5.3 mL/min/kg
- bioavailability [3]: 63%
- half-life [8]: 4.1 h
- half-life [9]: 3.9 h
- clearance [10]: 5.6 mL/min/kg
- AUC (Canis familiaris): 46 µM·h
- bioavailability [11]: 97%
- AUC [12]: 6.5 µM·h
- Cmax [13]: 3.3 µM
- IC50 [4]: > 90 µM
- half-life [14]: 4.1 h
- AUC [15]: 4.4 µM·h
- Cmax [16]: 16 µM
- Activity (Mus musculus [17]): 23%
- Cmax [18]: 2.8 µM
- bioavailability [19]: 100%
